Data as given in PMC10582678 (Clinical and Translational Science, 2023).

Key:
[1] = Safety, adverse events, multiple ascending doses; assay type: in vivo, human; conditions: for AEs / Abdominal discomfort / Constipation / Decreased leukocyte count / Decreased lymphocyte count / Decreased neutrophil count / Dermatitis allergic / Dyspepsia / Increased ALT / Increased AST / Increased blood bilirubin / Increased blood creatinine / Lethargy / Mouth ulceration / Oropharyngeal pain / Sinus arrythmia / Upper respiratory tract infection / Increased blood cholesterol / Treatment discontinuation due to AEs / Increased blood triglycerides: n (%)
Method in brief: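 Safety was monitored by vital signs, clinical laboratory tests, physical examination, 12-lead ECG, AEs and SAEs. AEs were coded with MedDRA 23.1 and graded by CTCAE 5.0. Subjects were discharged 6 days after the last dose, with a follow-up visit 8–14 days after the last dose. The safety set comprised randomized subjects who received active drug or placebo and had post-dose safety data.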

[2] = Preclinical safety in beagles; assay type: in vivo; conditions: stated in introduction
[3] = Plasma pharmacokinetics, food effect; assay type: in vivo, human; conditions: 600 mg; for half-life / Tmax: human, plasma, oral; for half-life: T1/2, 600 mg, mean ± SD; for Tmax: median (min, max)
Method in brief: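 This was a randomized, open-label, two-period crossover in 12 healthy subjects. Each received one oral 600 mg dose fasted then fed, or the reverse, with a 7-day washout. Drug was quantified by validated HPLC-tandem accurate mass spectrometry (calibration 5.00–5000 ng/mL). Parameters came from noncompartmental analysis.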

[4] = 18 subjects, MAD 200 to 600 mg for 10 days

SMILES: N#CN1C[C@H](n2nc(-c3ccc(Oc4ccc(Cl)cn4)cc3)c(C(N)=O)c2N)CCC12CC2 [SN1011, 5-amino-3-(4-((5-chloro-2-pyridinyl)oxy)phenyl)-1-((6R)-4-cyano-4-azaspiro[2.5]octan-6-yl)-1H-pyrazole-4-carboxamide]
- blood triglycerides increased [1, 4]: 33.3%
- leucocyte count decreased [1, 4]: 22.2%
- neutrophil count decreased [1, 4]: 27.8%
- number of AEs [1, 4]: 34
- subjects who experienced AEs [1, 4]: 66.7%
- subjects with at least a treatment-related AE (TRAE) ([1]; 18 subjects, MAD 200 to 600 mg, all grade 1 or 2): 61.1%
- AEs ([1]; MAD 200 mg QD, any grade): 3 (50.0)
- Abdominal discomfort ([1]; MAD 200 mg QD, any grade): 0
- Constipation ([1]; MAD 200 mg QD, any grade): 0
- Decreased leukocyte count ([1]; MAD 200 mg QD, any grade): 1 (16.7)
- Decreased lymphocyte count ([1]; MAD 200 mg QD, any grade): 0
- Decreased neutrophil count ([1]; MAD 200 mg QD, any grade): 1 (16.7)
- Dermatitis allergic ([1]; MAD 200 mg QD, any grade): 0
- Dyspepsia ([1]; MAD 200 mg QD, any grade): 0
- Increased ALT ([1]; MAD 200 mg QD, any grade): 1 (16.7)
- Increased AST ([1]; MAD 200 mg QD, any grade): 1 (16.7)
- Increased blood bilirubin ([1]; MAD 200 mg QD, any grade): 1 (16.7)
- Increased blood creatinine ([1]; MAD 200 mg QD, any grade): 0
- Lethargy ([1]; MAD 200 mg QD, any grade): 0
- Mouth ulceration ([1]; MAD 200 mg QD, any grade): 0
- Oropharyngeal pain ([1]; MAD 200 mg QD, any grade): 0
- Sinus arrythmia ([1]; MAD 200 mg QD, any grade): 0
- Upper respiratory tract infection ([1]; MAD 200 mg QD, any grade): 0
- Increased blood cholesterol ([1]; MAD 200 mg QD): 0
- Treatment discontinuation due to AEs ([1]; MAD 200 mg QD): 0
- AEs ([1]; MAD 400 mg QD, any grade): 4 (66.7)
- Abdominal discomfort ([1]; MAD 400 mg QD, any grade): 0
- Constipation ([1]; MAD 400 mg QD, any grade): 0
- Decreased leukocyte count ([1]; MAD 400 mg QD, any grade): 1 (16.7)
- Decreased lymphocyte count ([1]; MAD 400 mg QD, any grade): 0
- Decreased neutrophil count ([1]; MAD 400 mg QD, any grade): 2 (33.3)
- Dermatitis allergic ([1]; MAD 400 mg QD, any grade): 0
- Dyspepsia ([1]; MAD 400 mg QD, any grade): 0
- Increased ALT ([1]; MAD 400 mg QD, any grade): 0
- Increased AST ([1]; MAD 400 mg QD, any grade): 0
- Increased blood bilirubin ([1]; MAD 400 mg QD, any grade): 0
- Increased blood creatinine ([1]; MAD 400 mg QD, any grade): 2 (33.3)
- Increased blood triglycerides ([1]; MAD 400 mg QD, any grade): 2 (33.3)
- Lethargy ([1]; MAD 400 mg QD, any grade): 0
- Mouth ulceration ([1]; MAD 400 mg QD, any grade): 0
- Sinus arrythmia ([1]; MAD 400 mg QD, any grade): 1 (16.7)
- Upper respiratory tract infection ([1]; MAD 400 mg QD, any grade): 1 (16.7)
- Increased blood cholesterol ([1]; MAD 400 mg QD): 0
- Treatment discontinuation due to AEs ([1]; MAD 400 mg QD): 0
- AEs ([1]; MAD 600 mg QD, any grade): 5 (83.3)
- Abdominal discomfort ([1]; MAD 600 mg QD, any grade): 1 (16.7)
- Constipation ([1]; MAD 600 mg QD, any grade): 1 (16.7)
- Decreased leukocyte count ([1]; MAD 600 mg QD, any grade): 2 (33.3)
- Decreased lymphocyte count ([1]; MAD 600 mg QD, any grade): 1 (16.7)
- Decreased neutrophil count ([1]; MAD 600 mg QD, any grade): 2 (33.3)
- Dermatitis allergic ([1]; MAD 600 mg QD, any grade): 2 (33.3)
- Dyspepsia ([1]; MAD 600 mg QD, any grade): 1 (16.7)
- Increased ALT ([1]; MAD 600 mg QD, any grade): 1 (16.7)
- Increased AST ([1]; MAD 600 mg QD, any grade): 1 (16.7)
- Increased blood bilirubin ([1]; MAD 600 mg QD, any grade): 1 (16.7)
- Increased blood creatinine ([1]; MAD 600 mg QD, any grade): 0
- Increased blood triglycerides ([1]; MAD 600 mg QD, any grade): 2 (33.3)
- Lethargy ([1]; MAD 600 mg QD, any grade): 1 (16.7)
- Mouth ulceration ([1]; MAD 600 mg QD, any grade): 1 (16.7)
- Oropharyngeal pain ([1]; MAD 600 mg QD, any grade): 1 (16.7)
- Sinus arrythmia ([1]; MAD 600 mg QD, any grade): 0
- Increased blood cholesterol ([1]; MAD 600 mg QD): 0
- Treatment discontinuation due to AEs ([1]; MAD 600 mg QD): 0
- AEs ([1]; MAD All SN1011, N = 18): 12 (66.7)
- Abdominal discomfort ([1]; MAD All SN1011, N = 18): 1 (5.6)
- Constipation ([1]; MAD All SN1011, N = 18): 1 (5.6)
- Decreased leukocyte count ([1]; MAD All SN1011, N = 18): 4 (22.2)
- Decreased lymphocyte count ([1]; MAD All SN1011, N = 18): 1 (5.6)
- Decreased neutrophil count ([1]; MAD All SN1011, N = 18): 5 (27.8)
- Dermatitis allergic ([1]; MAD All SN1011, N = 18): 2 (11.1)
- Dyspepsia ([1]; MAD All SN1011, N = 18): 1 (5.6)
- Increased ALT ([1]; MAD All SN1011, N = 18): 2 (11.1)
- Increased AST ([1]; MAD All SN1011, N = 18): 2 (11.1)
- Increased blood bilirubin ([1]; MAD All SN1011, N = 18): 2 (11.1)
- Increased blood cholesterol ([1]; MAD All SN1011, N = 18): 0
- Increased blood creatinine ([1]; MAD All SN1011, N = 18): 2 (11.1)
- Increased blood triglycerides ([1]; MAD All SN1011, N = 18): 6 (33.3)
- Lethargy ([1]; MAD All SN1011, N = 18): 1 (5.6)
- Mouth ulceration ([1]; MAD All SN1011, N = 18): 1 (5.6)
- Oropharyngeal pain ([1]; MAD All SN1011, N = 18): 1 (5.6)
- Sinus arrythmia ([1]; MAD All SN1011, N = 18): 1 (5.6)
- Treatment discontinuation due to AEs ([1]; MAD All SN1011, N = 18): 0
- Upper respiratory tract infection ([1]; MAD All SN1011, N = 18): 1 (5.6)
- safety profile [2]: acceptable safety profile
- AUC0-inf, Geometric Mean Ratio ([3]; fed state to fasted state): 93.76%
- AUC0-t, Geometric Mean Ratio ([3]; fed state to fasted state): 92.79%
- Cmax, Geometric Mean Ratio ([3]; fed state to fasted state): 97.08%
- half-life ([3]; Fasted): 24.3 ± 8.7 h
- half-life ([3]; Fed): 26.6 ± 13.3 h
- Tmax ([3]; Fasted): 4 h
- Tmax ([3]; Fed): 6 h
